Compound activity deposited in PubChem by several laboratories.
TNAP inh hi DEA: blocks human TNAP under high phosphate acceptor concentration; inhibition, % at 20 µM; actives 0.03% (n = 200,000); purified TNAP, CDP-star luminescence, 1 M DEA;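 active means over 50% inhibition of tissue-nonspecific alkaline phosphatase at 20 µM in the single-dose screen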;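 further: plate controls were DMSO wells for no effect and EDTA-quenched wells as full inhibition for full effect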
Target sequence (P05186 whole entry, looked up): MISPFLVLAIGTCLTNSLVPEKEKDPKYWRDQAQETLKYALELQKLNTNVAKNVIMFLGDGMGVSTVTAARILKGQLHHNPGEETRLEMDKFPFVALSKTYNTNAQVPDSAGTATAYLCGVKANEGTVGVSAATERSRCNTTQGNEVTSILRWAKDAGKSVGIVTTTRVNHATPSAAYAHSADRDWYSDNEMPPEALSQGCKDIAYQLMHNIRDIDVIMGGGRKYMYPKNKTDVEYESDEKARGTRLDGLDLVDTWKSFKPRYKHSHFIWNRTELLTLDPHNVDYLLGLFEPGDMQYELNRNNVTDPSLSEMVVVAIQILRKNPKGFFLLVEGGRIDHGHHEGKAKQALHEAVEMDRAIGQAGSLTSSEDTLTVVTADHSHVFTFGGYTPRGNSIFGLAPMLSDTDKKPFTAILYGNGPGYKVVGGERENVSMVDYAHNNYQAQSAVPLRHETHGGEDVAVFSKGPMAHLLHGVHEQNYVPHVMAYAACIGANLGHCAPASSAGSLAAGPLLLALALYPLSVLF
Efa HMGR inh: inhibitors of class II HMG-CoA reductase from Enterococcus faecalis; purified E. faecalis HMGR, NADPH absorbance 340 nm kinetic; inhibition, % at 10 µM; actives 0.41% (n = 190,000); AID 1066;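 active means inhibition above a set limit, the median over all tested compounds plus 3 SD, cut at about 9.5% in these data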;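 further: enzyme runs in reverse so mevalonate oxidation gives rising NADPH absorbance; 0% = complete reaction with DMSO and 100% = background rate lacking mevalonate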
TNAP inh noacc: inhibitors of human TNAP without phosphate acceptor | purified TNAP, CDP-star luminescence, 30 min | inhibition, % at 20 µM | actives 0.26% (n = 200,000) | AID 1012;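 active means tissue-nonspecific alkaline phosphatase inhibition above about 50% at 20 µM in the single-dose screen, limit read from the data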;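 further: 0% = DMSO negative control and 100% = EDTA positive control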
TNAP act hi DEA: TNAP (human) activation, high acceptor. P05186. purified TNAP, CDP-star luminescence, 1 M DEA, 30 min; stronger effect = higher value; 0 = EDTA background, 1 = DMSO-only activity. activation factor at 20 µM. 200,000 tested, under 10 active. AID 1136;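 active means activation factor at least 2 at 20 µM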
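Dosing: 20 µM single point. System: human TNAP. Amount: TNAP 1/800 final. Incubation: 30 min, room temperature. Read-out: TNAP activation factor scaled between EDTA and DMSO control wells. Signal: luminescence from CDP-star hydrolysis. Medium: 1 M DEA, pH 9.8, Mg2+, Zn2+. Control set: EDTA negative control, DMSO positive control.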
INS promoter inh: TRM-6 insulin promoter activity inhibition. TRM-6 cells, insulin promoter-eGFP reporter, imaging; reporter expression induced with tamoxifen. inhibition, % at 2 µM. actives 0.9% (n = 130,000). AID 1273;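 active means inhibition above the mean plus 3 SD, with well images judged a real hit on visual review, cut at about 60% in these data, passing the limit was not always enough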
* hit, by the source's call. In the library only some 1.2% were active in any assay of this set; here they are far more common.

`Cc1cccc(NC(=O)c2ccc(S(=O)(=O)N3CCOCC3)cc2)n1` gave TNAP inh hi DEA -4, Efa HMGR inh -1, TNAP inh noacc -6 and TNAP act hi DEA 1.
For Nc1cc(Oc2ccc(F)cc2F)cc([N+](=O)[O-])c1 the results were TNAP inh hi DEA -5, Efa HMGR inh 0, TNAP inh noacc -16, TNAP act hi DEA 1 and INS promoter inh 7.
Fc1ccc(-c2csc3[n+]2CCS3)cc1 was read as TNAP inh hi DEA -5, Efa HMGR inh 17*, TNAP inh noacc -14, TNAP act hi DEA 1.1 and INS promoter inh 50.
Screening COC(=O)C1=C(N)Oc2cc(C)n(C)c(=O)c2C1c1ccc(Cl)cc1 (stereo unspecified) returned TNAP inh hi DEA -5, Efa HMGR inh -5, TNAP inh noacc -14, TNAP act hi DEA 1.1 and INS promoter inh -9.
CCc1ccc(NC(=S)N2CCNC(=O)C2CC(=O)OC)cc1 (stereo unspecified) was read as TNAP inh hi DEA -5, Efa HMGR inh -7, TNAP inh noacc -8 and TNAP act hi DEA 1.1.
C=CCOc1ccc(CNCCc2ccc(S(N)(=O)=O)cc2)cc1 was read as TNAP inh hi DEA -2, Efa HMGR inh 2, TNAP inh noacc -11 and TNAP act hi DEA 1.
`C(=Nc1ccc(Nc2ccccc2)cc1)c1ccc2ccccc2c1` gave TNAP inh hi DEA 11, Efa HMGR inh 0, TNAP inh noacc -17, TNAP act hi DEA 0.9 and INS promoter inh 64*.
`CC(=O)c1ccccc1N(C(=O)c1ccco1)C(C(=O)NC1CCCC1)c1ccc(N2CCOCC2)cc1` (stereo unspecified) gave TNAP inh hi DEA -4, Efa HMGR inh -4, TNAP inh noacc -7 and TNAP act hi DEA 1.
Screening CC(C)NC(=O)CSc1nc2ccccc2n1CC(=O)N(C(C)C)C(C)C returned TNAP inh hi DEA -5, Efa HMGR inh 23*, TNAP inh noacc -4 and TNAP act hi DEA 1.1.
`c1ccc(-n2ncc3c2ncn2cnnc32)cc1` gave TNAP inh hi DEA 9, Efa HMGR inh -2, TNAP inh noacc 76*, TNAP act hi DEA 0.9 and INS promoter inh -3.
Screening COc1ccccc1C(=O)/C=C/c1ccc(N2CCCCC2)c([N+](=O)[O-])c1 returned TNAP inh hi DEA 11, Efa HMGR inh -7, TNAP inh noacc 4, TNAP act hi DEA 0.9 and INS promoter inh 59.
COc1cc(Cl)c(C)cc1NC(=O)CSc1ccc(NC(C)=O)cc1 was read as TNAP inh hi DEA -6, Efa HMGR inh -1, TNAP inh noacc -12, TNAP act hi DEA 1.1 and INS promoter inh -7.
For COc1ccc(OC)c(S(=O)(=O)Nc2ccc(F)cc2)c1 the results were TNAP inh hi DEA -1, Efa HMGR inh 1, TNAP inh noacc -6, TNAP act hi DEA 1 and INS promoter inh -25.
CN1Cc2cccc3c2C(Cc2ccccc2S3)C1 (stereo unspecified) was read as TNAP inh hi DEA 3, Efa HMGR inh -4, TNAP inh noacc -7, TNAP act hi DEA 1 and INS promoter inh -72.
`Cc1nn(-c2ccc(F)cc2)c(C)c1CN1CCN(CCC(C)C)C(CCO)C1` (stereo unspecified) gave TNAP inh hi DEA -9, Efa HMGR inh -1, TNAP inh noacc -11 and TNAP act hi DEA 1.1.
Screening Cc1c(/C=C/C(=O)c2ccc(Cl)s2)cnn1C returned TNAP inh hi DEA 0, Efa HMGR inh -5, TNAP inh noacc -6, TNAP act hi DEA 1 and INS promoter inh 75*.
O=C(O)c1cc(-c2ccc3c(c2)OCCO3)n[nH]1 was read as TNAP inh hi DEA -7, Efa HMGR inh 6, TNAP inh noacc 58* and TNAP act hi DEA 1.1.
Screening c1ccc2nc(-c3nc4ccccc4[nH]3)ccc2c1 returned TNAP inh hi DEA -6, Efa HMGR inh -4, TNAP inh noacc -17, TNAP act hi DEA 1.1 and INS promoter inh 32.
Screening CCOC(=O)Nc1ccc2c(c1)N(C(=O)CCN1CCN(CCO)CC1)c1ccccc1S2 returned INS promoter inh 89*.
For COCCCNC(=O)C1CCCN(S(C)(=O)=O)C1 (stereo unspecified) the results were TNAP inh hi DEA -2, Efa HMGR inh 2, TNAP inh noacc -5, TNAP act hi DEA 1 and INS promoter inh 14.
For Cc1cc(C)nc(/N=c2/ssnc2Cl)c1 the results were TNAP inh hi DEA -2, Efa HMGR inh 12*, TNAP inh noacc -5 and TNAP act hi DEA 1.
Screening CC(C)OC(=O)NC(C)(C)COC(=O)Nc1cccc(Cl)c1 returned TNAP inh hi DEA -2, Efa HMGR inh 16*, TNAP inh noacc -6, TNAP act hi DEA 1 and INS promoter inh -95.
Screening O=C(N/N=C/c1cccc(F)c1)c1c(O)c2c([nH]c1=O)CCCC2 returned TNAP inh hi DEA 5, Efa HMGR inh -9, TNAP inh noacc -7, TNAP act hi DEA 1 and INS promoter inh -12.
For C[N+]1(CCC(=O)c2ccccc2)CCCCC1 the results were TNAP inh hi DEA -3, Efa HMGR inh 3, TNAP inh noacc -2, TNAP act hi DEA 1 and INS promoter inh 64*.
COc1cccc(Oc2ccc(N/C=C/C(=O)C(C)(C)C)cc2)c1 was read as TNAP inh hi DEA -5, Efa HMGR inh -5, TNAP inh noacc -4, TNAP act hi DEA 1 and INS promoter inh 75*.
`COCC(=O)n1nc(-c2ccccc2)nc1NCc1cccs1` gave TNAP inh hi DEA 15, Efa HMGR inh -6, TNAP inh noacc 54* and TNAP act hi DEA 0.9.
Screening CC(=O)c1ccc(Nc2nc(=O)c3cccnc3s2)cc1 returned TNAP inh hi DEA -9, Efa HMGR inh -1, TNAP inh noacc -11, TNAP act hi DEA 1.1 and INS promoter inh 79*.
`COC(=O)c1ccccc1NC(=O)C1CCN(C(=O)c2cc(OC)c(OC)c(OC)c2)CC1` gave TNAP inh hi DEA -9, Efa HMGR inh -6, TNAP inh noacc -17, TNAP act hi DEA 1.1 and INS promoter inh 0.
O=C(Oc1ccc(NC2=NS(=O)(=O)c3ccccc32)cc1)c1cccnc1 was read as TNAP inh hi DEA -2, Efa HMGR inh -1, TNAP inh noacc -10, TNAP act hi DEA 1 and INS promoter inh 0.
For Cc1cc(C)nc(SCCn2c(N3CCOCC3)nc3c2c(=O)[nH]c(=O)n3C)n1 the results were TNAP inh hi DEA -5, Efa HMGR inh 12*, TNAP inh noacc -7 and TNAP act hi DEA 1.1.
Screening O=C(Nc1c2c(nc3ccccc13)CCCC2)c1ccccc1F returned TNAP inh hi DEA 5, Efa HMGR inh 0, TNAP inh noacc -9, TNAP act hi DEA 1 and INS promoter inh 64*.
